These results are taken from ChEMBL document CHEMBL1125654, “New inhibitors of human renin that contain novel replacements at the P2 site” (J Med Chem, 1991).

Data set [1] deals with T1, Cathepsin D (Bos taurus, UniProt P80209).
T1 sequence (P80209 whole entry): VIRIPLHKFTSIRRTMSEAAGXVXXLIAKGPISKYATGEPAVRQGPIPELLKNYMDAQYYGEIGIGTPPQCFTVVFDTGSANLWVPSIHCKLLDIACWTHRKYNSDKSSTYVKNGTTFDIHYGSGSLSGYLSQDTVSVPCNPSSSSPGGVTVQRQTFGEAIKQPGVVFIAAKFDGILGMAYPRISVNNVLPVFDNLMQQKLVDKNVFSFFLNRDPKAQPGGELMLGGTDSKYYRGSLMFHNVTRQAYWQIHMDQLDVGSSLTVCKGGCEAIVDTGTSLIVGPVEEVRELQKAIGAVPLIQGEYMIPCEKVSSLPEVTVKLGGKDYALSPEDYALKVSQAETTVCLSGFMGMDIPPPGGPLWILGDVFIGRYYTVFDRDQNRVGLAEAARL
Kind of data set: (§1) Inhibitory activity against bovine cathepsin D was determined. In short, it runs like this:
(§2)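 Bovine cathepsin D activity assayed in duplicate as hydrolysis of bovine hemoglobin (2× crystallized) at pH 3.2, 37 °C. Net absorbance at 280 nm read in acid-precipitated supernatants of inhibited vs uninhibited controls. IC50 from six inhibitor concentrations by nonlinear regression.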

Data set [2] can be described thus: Partition coefficient (logD7.4). As to conditions: octanol/water.
Data set [3] has as its target T2, Renin (Homo sapiens, UniProt P00797).
T2 sequence (P00797 whole entry): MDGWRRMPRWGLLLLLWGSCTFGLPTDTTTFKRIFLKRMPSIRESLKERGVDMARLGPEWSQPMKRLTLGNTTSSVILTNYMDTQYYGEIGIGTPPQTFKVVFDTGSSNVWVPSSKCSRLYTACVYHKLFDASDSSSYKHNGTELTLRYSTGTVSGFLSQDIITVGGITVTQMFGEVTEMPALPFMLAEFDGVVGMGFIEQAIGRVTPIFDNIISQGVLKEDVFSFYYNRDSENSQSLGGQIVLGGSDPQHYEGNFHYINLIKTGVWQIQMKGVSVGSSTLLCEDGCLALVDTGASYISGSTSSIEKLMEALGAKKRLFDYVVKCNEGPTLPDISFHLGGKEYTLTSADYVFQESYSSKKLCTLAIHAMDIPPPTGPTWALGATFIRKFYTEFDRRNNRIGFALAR
Description: Inhibitory activity against monkey plasma renin. The data set is classed as cell-free, Cercopithecidae. As to conditions: target entry is the homologue from another species. In short, it runs like this: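 Plasma from salt-depleted, furosemide-treated monkeys (native renin and angiotensinogen) incubated with maleate buffer (pH 6.0), PMSF and inhibitor in DMSO for 60 min at 37 °C. Plasma renin activity was 3–8 ng AI/mL per h. Percent inhibition was taken vs DMSO vehicle tubes, and IC50 from six concentrations by nonlinear regression.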

The target in data set [4] is T2, Renin. Description: Inhibitory activity against human plasma renin. The data set is classed as cell-free.
The next data set addresses T3, Cathepsin D (Bos taurus) (UniProt P80209).
T3 sequence (whole entry): T1 sequence (P80209 whole entry)
The data set is described as §1. As to conditions: concentration not given here. In short, it runs like this: as §2

Data set [5] deals with T2, Renin. Description: Inhibitory activity against human plasma renin; G means not measured. The data set is classed as cell-free.
The next data set concerns the target T4, Renin (Homo sapiens) (UniProt P00797).
T4 sequence (whole entry): T2 sequence (P00797 whole entry)
Description: Inhibitory activity against monkey plasma renin was determined at 10e-5 M concentration. As to conditions: Cercopithecidae, target entry is the homologue from another species. The data set is classed as cell-free. In short, it runs like this: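 Angiotensin I generated from monkey plasma (native renin and angiotensinogen) with maleate buffer pH 6.0, PMSF and inhibitor in DMSO, 60 min at 37 °C. Percent inhibition estimated against DMSO vehicle control tubes. Plasma renin activity 3–8 ng AI/mL per h.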

Data set [6] in a line: solubility in phosphate buffer at pH 7.4. The data set is classed as physicochemical.
For data set [7], the target named is T1, Cathepsin D. Description: Inhibitory activity against bovine Cathepsin D was determined. In short, it runs like this:
as §2

Molecules are shown by their SMILES. pIC50: −log10 of the molar value.

The term pIC50 denotes the IC50 on a negative log10 scale, so that one unit is a factor of ten. One may read the logD as lipophilicity at a set pH, counting ionised and neutral species. Regarding `CCC(C)CNC(=O)C[C@H](O)C(CC(C)C)NC(=O)C(CCCCC/N=C(\N)N[N+](=O)[O-])NC(=O)C(Cc1cccc2ccccc12)Cc1cccc2ccccc12` (stereo not given in full), the pIC50 is 5.83 against Cathepsin D [1], 7.70 against Renin [3] and 7.59 against Renin [4]. Moreover, the logD in data set [2] (pH 7.4) was 5.1.
One may read the inhibition as the percentage by which the read-out fell short of the control. On Cathepsin D (Bos taurus), `CC(=O)NCC#CCC(NC(=O)C(Cc1cccc2ccccc12)Cc1cccc2ccccc12)C(=O)NC(CC1CCCCC1)[C@@H](O)CC(=O)N1CCOC(CCN)C1` (stereo not given in full) came in with an inhibition of 0.3%. At Renin [3], this compound had a pIC50 of 8.05.
In the case of `CCC(C)CNC(=O)C[C@H](O)C(CC(C)C)NC(=O)C(CC#CCNC(C)=O)NC(=O)C(Cc1cccc2ccccc12)Cc1cccc2ccccc12` (stereo in doubt; 55a), the values for the pIC50 on Cathepsin D [1], against Renin [5] and at Renin [3] were 7.11, 8.70 and 8.34, respectively. In data set [2] (pH 7.4, logD), this compound had a logD of 5.32.
Consider `CCC(C)CNC(=O)C[C@H](O)C(CC(C)C)NC(=O)C(CCCCNP(=O)(Oc1ccccc1)Oc1ccccc1)NC(=O)C(Cc1cccc2ccccc12)Cc1cccc2ccccc12` (stereo not given in full), for which, in data set [2] (pH 7.4), the logD was 7.88. Besides, at Renin (Homo sapiens), the inhibition turned out to be 48%. Further, at Renin [4], the pIC50 was 6.13.
At Cathepsin D (Bos taurus), `NCCC1CN(C(=O)C[C@H](O)C(CC2CCCCC2)NC(=O)C(CC#CC/N=C(/N)N[N+](=O)[O-])NC(=O)C(Cc2cccc3ccccc23)Cc2cccc3ccccc23)CCO1` (stereo not given in full) showed an inhibition of 0.7%.
Usually solubility stands for the concentration that dissolves in the medium under given conditions. Take `CCC(C)CNC(=O)C[C@H](O)C(CC(C)C)NC(=O)C(CCCC/N=C(/S)NC)NC(=O)C(Cc1cccc2ccccc12)Cc1cccc2ccccc12` (stereo not given in full): the logD in data set [2] (pH 7.4, logD) amounted to 5.71. Also, the solubility in data set [6] was < 10 µg/mL. In addition, the values for the pIC50 on Renin [3], against Renin [4] and against Cathepsin D [7] were 7.64, 7.89 and 6.11, respectively.
For the compound `CCC(C)CNC(=O)C[C@H](O)C(CC1CCCCC1)NC(=O)C(CCCC/N=C(/S)NC)NC(=O)C(Cc1cccc2ccccc12)Cc1cccc2ccccc12` (stereo not given in full), the pIC50 is 5.49 at Cathepsin D [1] and 7.33 at Renin [3]. In addition, the logD in [2] (pH 7.4, logD) worked out at 6.63.
With `C/N=C(\S)NCCCCC(NC(=O)C(Cc1cccc2ccccc12)Cc1cccc2ccccc12)C(=O)NC(CC(C)C)[C@@H](O)CC(=O)NC(CC(C)C)C(=O)NCc1ccccc1` (stereo not given in full), the logD in [2] (pH 7.4, logD) is 6.7. Also, in data set [6], the solubility is < 10 µg/mL. In addition, the pIC50 against Renin [3] is 7.00; against Renin [4], 7.22.
In turn, `CCC(C)CNC(=O)C[C@H](O)C(CC(C)C)NC(=O)C(CCCCNS(=O)(=O)c1ccc(C)cc1)NC(=O)C(Cc1cccc2ccccc12)Cc1cccc2ccccc12` (stereo not given in full) yielded a logD in data set [2] (pH 7.4, logD) of 6.7. Besides, the inhibition against Renin (Homo sapiens) came out at 48%. This compound also showed a pIC50 on Renin [4] of 5.52.
Compound `CCC(C)CNC(=O)C[C@H](O)C(CC(C)C)NC(=O)C(CCCn1cccc1)NC(=O)C(Cc1cccc2ccccc12)Cc1cccc2ccccc12` (stereo not given in full) displayed a logD in [2] (pH 7.4, logD) of 7.09. Besides, the pIC50 on Renin [3] is 6.41; against Renin [4] it was 6.27.
In turn, `CC(C)CC(NC(=O)C[C@H](O)C(CC(C)C)NC(=O)C(CCCCNC(=N)N[N+](=O)[O-])NC(=O)C(Cc1cccc2ccccc12)Cc1cccc2ccccc12)C(=O)NCc1ccccc1` (stereo not given in full) came in with a logD in [2] (pH 7.4) of 5.51. The pIC50 is 7.31 at Renin [3] and 7.82 against Renin [4].
`CCC(C)CNC(=O)C[C@H](O)C(CC(C)C)NC(=O)C(CCCCn1cccc1)NC(=O)C(Cc1cccc2ccccc12)Cc1cccc2ccccc12` (stereo not given in full): the logD in data set [2] (pH 7.4, logD) was 7.21. Moreover, the pIC50 against Renin [3] was 6.84; at Renin [4] it was 7.06.
Regarding `CCC(C)CNC(=O)C[C@H](O)C(CC(C)C)NC(=O)C(CCCCNC(N)=O)NC(=O)C(Cc1cccc2ccccc12)Cc1cccc2ccccc12` (stereo not given in full), the logD in [2] (pH 7.4, logD) came to 5.31. In addition, the pIC50 against Renin [3] was 7.05; against Renin [4] it was 7.30.
`CC(C)CC(NC(=O)C[C@H](O)C(CC(C)C)NC(=O)C(CCCCNC(=O)OCc1ccccc1)NC(=O)C(Cc1cccc2ccccc12)Cc1cccc2ccccc12)C(=O)NCc1ccccc1` (stereo not given in full): the logD in [2] (pH 7.4, logD) was 7.69. The figures for the pIC50 on Renin [3] and against Renin [4] were 5.10 and 5.54, respectively.
`NCCC1CN(C(=O)C[C@H](O)C(CC2CCCCC2)NC(=O)C(Cc2c[nH]cn2)NC(=O)C(Cc2ccccc2)NS(=O)(=O)N2CCOCC2)CCO1` (stereo not given in full): the logD in [2] (pH 7.4, logD) came out at 2.25. Moreover, the pIC50 was 8.30 against Renin [3] and 8.27 on Renin [4].
On the same counts, the results for `CCC(C)CNC(=O)C[C@H](O)C(CC(C)C)NC(=O)C(CCNC(C)=O)NC(=O)C(Cc1cccc2ccccc12)Cc1cccc2ccccc12` (stereo not given in full) are 4.4, 5.38 and < 5.00.
